# Published values of several laboratories.
# Protocols differ between the studies behind these lines.
# EGFR L858R/T790M: Epidermal growth factor receptor (EGFR, Homo sapiens, UniProt P00533, L858R/T790M)
# EGFR: Epidermal growth factor receptor (EGFR, Homo sapiens, UniProt P00533)
SMILES,target,assay,quantity,value
Cc1ccc2c(-c3cc4c(CN5CCN(Cc6ccccn6)CC5)cnc(C)c4o3)cc(=O)oc2c1,EGFR L858R/T790M,"enzyme activity, inhibitor, ADP detection",IC50,12.4 nM
COC(=O)[C@]12CCC(C)(C)C[C@H]1[C@H]1C(=O)C=C3[C@@]4(C)C=C(C#N)C(=O)C(C)(C)[C@@H]4CC[C@@]3(C)[C@]1(C)CC2,EGFR L858R/T790M,"binding, MST",Kd,1100 nM
C=CC(=O)Nc1cc(Nc2ncc(C(=O)OC(C)C)c(-c3cn(C)c4ccccc34)n2)c(OC)cc1N(C)CCN(C)C,EGFR L858R/T790M,"enzyme activity, inhibitor",IC50,0.6 nM
CC(C)=CCc1c(O)c(O)c2oc3c(O)ccc(O)c3c(=O)c2c1CC=C(C)C,EGFR,"binding, SPR",Kd,19000 nM
Cc1c(Cc2ccccc2)c(=O)oc2c(C)c(OCC(=O)NN=Cc3ccc([N+](=O)[O-])cc3)ccc12,EGFR,"enzyme activity, inhibitor, ATP luminescence",IC50,313 nM
COc1ccc2[nH]c(C(=O)Nc3nc(CC(=O)O)cs3)cc2c1,EGFR,"enzyme activity, inhibitor, ELISA",IC50,1740 nM
CCc1c(C)c2ccc(OCC(=O)NN=Cc3ccc([N+](=O)[O-])cc3)cc2oc1=O,EGFR,"enzyme activity, inhibitor, ATP luminescence",IC50,414 nM
Cc1ncc(CN2CCc3ccccc3C2)c2cc(C(=O)c3ccc4c(c3)OCCO4)oc12,EGFR L858R/T790M,"enzyme activity, inhibitor, ADP detection",IC50,10.8 nM
O=C(O)Cc1csc(NC(=O)c2cc3ccccc3[nH]2)n1,EGFR,"enzyme activity, inhibitor, ELISA",IC50,618 nM
O=C(CCn1c(=O)ccc2ccccc21)N1CCOCC1,EGFR,"enzyme activity, inhibitor",IC50,52.7 nM
Cc1ncc(CN2CCN(Cc3ccccn3)CC2)c2cc(C(=O)c3ccc4c(c3)OCCO4)oc12,EGFR L858R/T790M,"enzyme activity, inhibitor, ADP detection",IC50,3.23 nM
C=CC(=O)N1CC[C@@H](Oc2nc(Nc3ccc(N4CCC(N5CCN(C)CC5)CC4)cc3)c(C(N)=O)nc2CC)C1,EGFR L858R/T790M,"enzyme activity, inhibitor",IC50,1.2 nM
